Measurements from ChEMBL document CHEMBL4689842, “EUbOPEN Chemogenomics Library wave 1” (2021).

Tested on: U2OS
Assay: Multiplex assay against U2OS
Assay type: toxicity, cell-based
Conditions: human
How it was run: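 Tubulin, mitochondrial-mass and membrane-permeability phenotypes are per cents of healthy-nucleus cells. Cells were gated by CellPathfinder machine learning into Hoechst high-intensity objects or normal cells, normal cells into healthy, pyknosed or fragmented nuclei, and pyknosed cells into mitotic or apoptotic. Before that, live cells stained at seeding with Hoechst33342, BioTracker Green Microtubule Cytoskeleton Dye, MitoTracker Red and Annexin V Alexa Fluor 680 were imaged on a CQ1 microscope at 37°C and 5% CO2 after compound addition.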

[1] = 12 h, 1 µM, compound concentration 1 uM, replicate 1
[2] = 12 h, 1 µM, compound concentration 1 uM, replicate 2
[3] = 12 h, 10 µM, compound concentration 10 uM, replicate 1
[4] = 12 h, 10 µM, compound concentration 10 uM, replicate 2
[5] = 24 h, 1 µM, compound concentration 1 uM, replicate 1
[6] = 24 h, 1 µM, compound concentration 1 uM, replicate 2
[7] = 24 h, 10 µM, compound concentration 10 uM, replicate 1
[8] = 24 h, 10 µM, compound concentration 10 uM, replicate 2
[9] = 48 h, 1 µM, compound concentration 1 uM, replicate 1
[10] = 48 h, 1 µM, compound concentration 1 uM, replicate 2
[11] = 48 h, 10 µM, compound concentration 10 uM, replicate 1
[12] = 48 h, 10 µM, compound concentration 10 uM, replicate 2

## CCN(CC)CCCCNc1ncc2cc(-c3cc(OC)cc(OC)c3)c(NC(=O)NC(C)(C)C)nc2n1 [PD-173074]
[1]
  Population Apoptotic (%): 53%
  Population Fragmented Nuclei (%): 27%
  Population Healthy Nuclei (%): 4%
  Population Hoechst High Intensity Objects (%): 56%
  Population Membrane Permeable-Phenotype (%): 66%
  Population Mitochondria Different-Phenotype (%): 16%
  Population Mitotic Cells (%): 46%
  Population Normal (%): 43%
  Population Pyknosed Nuclei (%): 67%
  Population Tubulin-Different-Phenotype (%): 33%
  Total Cell Count: 280
[2]
  Population Apoptotic (%): 54%
  Population Fragmented Nuclei (%): 31%
  Population Healthy Nuclei (%): 11%
  Population Hoechst High Intensity Objects (%): 55%
  Population Membrane Permeable-Phenotype (%): 64%
  Population Mitochondria Different-Phenotype (%): 29%
  Population Mitotic Cells (%): 45%
  Population Normal (%): 44%
  Population Pyknosed Nuclei (%): 57%
  Population Tubulin-Different-Phenotype (%): 47%
  Total Cell Count: 186
[3]
  Population Fragmented Nuclei (%): 20%
  Population Healthy Nuclei (%): 52%
  Population Hoechst High Intensity Objects (%): 19%
  Population Membrane Permeable-Phenotype (%): 39%
  Population Mitochondria Different-Phenotype (%): 27%
  Population Normal (%): 80%
  Population Pyknosed Nuclei (%): 26%
  Population Tubulin-Different-Phenotype (%): 92%
  Total Cell Count: 206
[4]
  Population Apoptotic (%): 21%
  Population Fragmented Nuclei (%): 33%
  Population Healthy Nuclei (%): 34%
  Population Hoechst High Intensity Objects (%): 30%
  Population Membrane Permeable-Phenotype (%): 37%
  Population Mitochondria Different-Phenotype (%): 51%
  Population Mitotic Cells (%): 78%
  Population Normal (%): 69%
  Population Pyknosed Nuclei (%): 31%
  Population Tubulin-Different-Phenotype (%): 73%
  Total Cell Count: 129
[5]
  Population Apoptotic (%): 70%
  Population Fragmented Nuclei (%): 17%
  Population Healthy Nuclei (%): 8%
  Population Hoechst High Intensity Objects (%): 60%
  Population Membrane Permeable-Phenotype (%): 71%
  Population Mitochondria Different-Phenotype (%): 28%
  Population Mitotic Cells (%): 29%
  Population Normal (%): 39%
  Population Pyknosed Nuclei (%): 74%
  Population Tubulin-Different-Phenotype (%): 57%
  Total Cell Count: 298
[6]
  Population Apoptotic (%): 71%
  Population Fragmented Nuclei (%): 30%
  Population Healthy Nuclei (%): 15%
  Population Hoechst High Intensity Objects (%): 63%
  Population Membrane Permeable-Phenotype (%): 84%
  Population Mitochondria Different-Phenotype (%): 38%
  Population Mitotic Cells (%): 28%
  Population Normal (%): 36%
  Population Pyknosed Nuclei (%): 53%
  Population Tubulin-Different-Phenotype (%): 69%
  Total Cell Count: 168
[7]
  Population Apoptotic (%): 35%
  Population Fragmented Nuclei (%): 16%
  Population Healthy Nuclei (%): 54%
  Population Hoechst High Intensity Objects (%): 17%
  Population Membrane Permeable-Phenotype (%): 20%
  Population Mitochondria Different-Phenotype (%): 48%
  Population Mitotic Cells (%): 64%
  Population Normal (%): 82%
  Population Pyknosed Nuclei (%): 29%
  Population Tubulin-Different-Phenotype (%): 74%
  Total Cell Count: 202
[8]
  Population Apoptotic (%): 45%
  Population Fragmented Nuclei (%): 26%
  Population Healthy Nuclei (%): 33%
  Population Hoechst High Intensity Objects (%): 21%
  Population Membrane Permeable-Phenotype (%): 18%
  Population Mitochondria Different-Phenotype (%): 52%
  Population Mitotic Cells (%): 54%
  Population Normal (%): 78%
  Population Pyknosed Nuclei (%): 40%
  Population Tubulin-Different-Phenotype (%): 59%
  Total Cell Count: 113

## O=C1NCN(c2ccccc2)C12CCN(CCCOc1ccc(F)cc1)CC2 [SPIRAMIDE]
[1]
  Population Apoptotic (%): 22%
  Population Fragmented Nuclei (%): 16%
  Population Healthy Nuclei (%): 77%
  Population Hoechst High Intensity Objects (%): 6%
  Population Membrane Permeable-Phenotype (%): 1%
  Population Mitochondria Different-Phenotype (%): 9%
  Population Mitotic Cells (%): 77%
  Population Normal (%): 93%
  Population Pyknosed Nuclei (%): 6%
  Population Tubulin-Different-Phenotype (%): 10%
  Total Cell Count: 210
[2]
  Population Apoptotic (%): 0%
  Population Fragmented Nuclei (%): 10%
  Population Healthy Nuclei (%): 88%
  Population Hoechst High Intensity Objects (%): 7%
  Population Membrane Permeable-Phenotype (%): 0%
  Population Mitochondria Different-Phenotype (%): 10%
  Population Mitotic Cells (%): 100%
  Population Normal (%): 92%
  Population Pyknosed Nuclei (%): 1%
  Population Tubulin-Different-Phenotype (%): 6%
  Total Cell Count: 74
[3]
  Population Apoptotic (%): 36%
  Population Fragmented Nuclei (%): 16%
  Population Healthy Nuclei (%): 51%
  Population Hoechst High Intensity Objects (%): 10%
  Population Membrane Permeable-Phenotype (%): 4%
  Population Mitochondria Different-Phenotype (%): 74%
  Population Mitotic Cells (%): 63%
  Population Normal (%): 90%
  Population Pyknosed Nuclei (%): 31%
  Population Tubulin-Different-Phenotype (%): 50%
  Total Cell Count: 145
[4]
  Population Apoptotic (%): 50%
  Population Fragmented Nuclei (%): 3%
  Population Healthy Nuclei (%): 88%
  Population Hoechst High Intensity Objects (%): 8%
  Population Membrane Permeable-Phenotype (%): 2%
  Population Mitochondria Different-Phenotype (%): 27%
  Population Mitotic Cells (%): 50%
  Population Normal (%): 91%
  Population Pyknosed Nuclei (%): 7%
  Population Tubulin-Different-Phenotype (%): 12%
  Total Cell Count: 91
[5]
  Population Apoptotic (%): 27%
  Population Fragmented Nuclei (%): 8%
  Population Healthy Nuclei (%): 80%
  Population Hoechst High Intensity Objects (%): 7%
  Population Membrane Permeable-Phenotype (%): 0%
  Population Mitochondria Different-Phenotype (%): 5%
  Population Mitotic Cells (%): 72%
  Population Normal (%): 92%
  Population Pyknosed Nuclei (%): 11%
  Total Cell Count: 229
[6]
  Population Apoptotic (%): 0%
  Population Fragmented Nuclei (%): 7%
  Population Healthy Nuclei (%): 89%
  Population Hoechst High Intensity Objects (%): 6%
  Population Membrane Permeable-Phenotype (%): 2%
  Population Mitochondria Different-Phenotype (%): 7%
  Population Mitotic Cells (%): 100%
  Population Normal (%): 93%
  Population Pyknosed Nuclei (%): 3%
  Population Tubulin-Different-Phenotype (%): 7%
  Total Cell Count: 76
[7]
  Population Apoptotic (%): 41%
  Population Fragmented Nuclei (%): 18%
  Population Healthy Nuclei (%): 32%
  Population Hoechst High Intensity Objects (%): 8%
  Population Membrane Permeable-Phenotype (%): 10%
  Population Mitochondria Different-Phenotype (%): 71%
  Population Mitotic Cells (%): 58%
  Population Normal (%): 91%
  Population Pyknosed Nuclei (%): 48%
  Population Tubulin-Different-Phenotype (%): 31%
  Total Cell Count: 173
[8]
  Population Apoptotic (%): 27%
  Population Fragmented Nuclei (%): 3%
  Population Healthy Nuclei (%): 78%
  Population Hoechst High Intensity Objects (%): 6%
  Population Membrane Permeable-Phenotype (%): 2%
  Population Mitochondria Different-Phenotype (%): 21%
  Population Mitotic Cells (%): 72%
  Population Normal (%): 93%
  Population Pyknosed Nuclei (%): 18%
  Population Tubulin-Different-Phenotype (%): 10%
  Total Cell Count: 118
[9]
  Population Apoptotic (%): 25%
  Population Fragmented Nuclei (%): 9%
  Population Healthy Nuclei (%): 85%
  Population Hoechst High Intensity Objects (%): 4%
  Population Membrane Permeable-Phenotype (%): 1%
  Population Mitochondria Different-Phenotype (%): 12%
  Population Mitotic Cells (%): 75%
  Population Normal (%): 95%
  Population Pyknosed Nuclei (%): 4%
  Population Tubulin-Different-Phenotype (%): 8%
  Total Cell Count: 288
[10]
  Population Apoptotic (%): 16%
  Population Fragmented Nuclei (%): 8%
  Population Healthy Nuclei (%): 84%
  Population Hoechst High Intensity Objects (%): 1%
  Population Membrane Permeable-Phenotype (%): 0%
  Population Mitochondria Different-Phenotype (%): 10%
  Population Mitotic Cells (%): 83%
  Population Normal (%): 98%
  Population Pyknosed Nuclei (%): 6%
  Population Tubulin-Different-Phenotype (%): 9%
  Total Cell Count: 106
[11]
  Population Apoptotic (%): 67%
  Population Fragmented Nuclei (%): 32%
  Population Healthy Nuclei (%): 21%
  Population Hoechst High Intensity Objects (%): 12%
  Population Membrane Permeable-Phenotype (%): 12%
  Population Mitochondria Different-Phenotype (%): 58%
  Population Mitotic Cells (%): 32%
  Population Normal (%): 87%
  Population Pyknosed Nuclei (%): 45%
  Population Tubulin-Different-Phenotype (%): 28%
  Total Cell Count: 265
[12]
  Population Apoptotic (%): 16%
  Population Fragmented Nuclei (%): 13%
  Population Healthy Nuclei (%): 78%
  Population Hoechst High Intensity Objects (%): 9%
  Population Membrane Permeable-Phenotype (%): 11%
  Population Mitochondria Different-Phenotype (%): 16%
  Population Mitotic Cells (%): 83%
  Population Normal (%): 90%
  Population Pyknosed Nuclei (%): 7%
  Population Tubulin-Different-Phenotype (%): 18%
  Total Cell Count: 182
